Molecules are shown by their SMILES. Where only a bound is given, the exact number is not on record here.

The target in data set [1] is Platelet-derived growth factor receptor beta (Homo sapiens) (UniProt P09619). In words: Inhibition of recombinant TEL-fused PDGFR-beta (unknown origin) expressed in mouse BAF3 cells assessed as growth inhibition after 72 hrs by CellTiter-Glo or CCK-8 assay. The class given is cell-based. The method in brief: (§1)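 Isogenic murine BaF3 cells transformed with TEL-fused kinases, whose proliferation depends on the fused kinase, were used. Parental BaF3 cells served as the general selectivity counter-screen. The anti-proliferative read-out was reported as GI50.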

Data set [2] deals with T1, Tyrosine-protein kinase JAK3 (Homo sapiens) (UniProt P52333).
T1 sequence (whole entry): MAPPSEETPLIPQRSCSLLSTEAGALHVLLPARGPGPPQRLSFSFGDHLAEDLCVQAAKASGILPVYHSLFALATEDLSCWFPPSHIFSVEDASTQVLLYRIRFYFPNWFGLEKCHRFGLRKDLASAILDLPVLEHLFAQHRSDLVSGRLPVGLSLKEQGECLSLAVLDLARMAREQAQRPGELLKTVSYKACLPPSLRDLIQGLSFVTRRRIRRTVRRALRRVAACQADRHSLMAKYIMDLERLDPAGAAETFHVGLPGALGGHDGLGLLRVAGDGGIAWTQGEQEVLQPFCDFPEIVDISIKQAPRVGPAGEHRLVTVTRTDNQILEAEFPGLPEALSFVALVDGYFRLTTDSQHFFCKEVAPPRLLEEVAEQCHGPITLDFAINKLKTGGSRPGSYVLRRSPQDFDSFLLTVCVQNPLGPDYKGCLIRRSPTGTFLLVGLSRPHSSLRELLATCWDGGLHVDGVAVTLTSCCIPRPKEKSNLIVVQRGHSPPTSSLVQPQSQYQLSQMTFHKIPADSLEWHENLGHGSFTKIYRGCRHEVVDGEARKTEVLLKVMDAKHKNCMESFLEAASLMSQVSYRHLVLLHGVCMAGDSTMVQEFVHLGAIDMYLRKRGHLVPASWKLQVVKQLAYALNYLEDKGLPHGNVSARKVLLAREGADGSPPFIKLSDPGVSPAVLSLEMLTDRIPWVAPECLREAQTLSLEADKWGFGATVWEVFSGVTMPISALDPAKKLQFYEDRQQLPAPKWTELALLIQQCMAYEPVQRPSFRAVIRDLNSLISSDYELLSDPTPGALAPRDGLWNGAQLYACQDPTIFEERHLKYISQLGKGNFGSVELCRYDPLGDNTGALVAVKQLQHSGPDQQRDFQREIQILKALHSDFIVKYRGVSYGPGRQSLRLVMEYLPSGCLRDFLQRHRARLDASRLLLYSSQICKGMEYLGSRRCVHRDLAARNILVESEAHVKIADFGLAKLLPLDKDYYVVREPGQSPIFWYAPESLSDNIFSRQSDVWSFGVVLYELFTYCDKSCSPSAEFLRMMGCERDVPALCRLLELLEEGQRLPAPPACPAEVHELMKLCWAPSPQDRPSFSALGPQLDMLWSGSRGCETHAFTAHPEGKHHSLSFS
In words: Inhibition of recombinant TEL-fused JAK3 (unknown origin) expressed in mouse BAF3 cells assessed as growth inhibition after 72 hrs by CellTiter-Glo or CCK-8 assay. It counts as cell-based. The method in brief:
as §1

The target in data set [3] is Mast/stem cell growth factor receptor Kit (Homo sapiens) (UniProt P10721). Briefly: Inhibition of recombinant TEL-fused c-KIT (unknown origin) expressed in mouse BAF3 cells assessed as growth inhibition after 72 hrs by CellTiter-Glo or CCK-8 assay. The class given is cell-based. Put shortly:
as §1

Data set [4] concerns the target Mitogen-activated protein kinase 14 (Homo sapiens, UniProt Q16539). Briefly: Inhibition of full-length recombinant human GST-tagged p38alpha expressed in Escherichia coli by Z'-LYTE assay.
Data set [5] concerns the target Platelet-derived growth factor receptor alpha (Homo sapiens) (UniProt P16234). Briefly: Inhibition of recombinant TEL-fused PDGFR-alpha (unknown origin) expressed in mouse BAF3 cells assessed as growth inhibition after 72 hrs by CellTiter-Glo or CCK-8 assay. It counts as cell-based. Put shortly: as §1
The target in data set [6] is T2, Cytoplasmic tyrosine-protein kinase BMX (Homo sapiens) (UniProt P51813).
T2 sequence (whole entry): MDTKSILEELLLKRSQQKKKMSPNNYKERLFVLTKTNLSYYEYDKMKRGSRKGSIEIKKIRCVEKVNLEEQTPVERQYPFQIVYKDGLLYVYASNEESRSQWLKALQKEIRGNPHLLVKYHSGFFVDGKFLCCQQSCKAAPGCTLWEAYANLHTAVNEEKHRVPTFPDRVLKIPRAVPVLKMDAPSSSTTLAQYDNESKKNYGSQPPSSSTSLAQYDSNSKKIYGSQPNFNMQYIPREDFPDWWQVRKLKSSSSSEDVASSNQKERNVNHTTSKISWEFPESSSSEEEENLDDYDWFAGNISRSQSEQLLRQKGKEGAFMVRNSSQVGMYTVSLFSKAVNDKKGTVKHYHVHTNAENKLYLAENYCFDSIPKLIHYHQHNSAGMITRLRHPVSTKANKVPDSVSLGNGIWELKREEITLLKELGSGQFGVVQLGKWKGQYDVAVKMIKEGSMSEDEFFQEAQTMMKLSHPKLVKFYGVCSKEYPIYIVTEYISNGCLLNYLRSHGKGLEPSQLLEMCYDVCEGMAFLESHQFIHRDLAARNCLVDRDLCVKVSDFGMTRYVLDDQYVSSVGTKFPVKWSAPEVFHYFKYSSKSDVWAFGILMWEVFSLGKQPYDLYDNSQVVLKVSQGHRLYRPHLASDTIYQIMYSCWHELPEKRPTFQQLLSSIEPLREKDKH

The target of data set [7] is Tyrosine-protein kinase BTK (Homo sapiens, UniProt Q06187). Briefly: Inhibition of full-length recombinant human His-tagged BTK expressed in baculovirus expression system using Poly(4:1 Glu, Tyr) as substrate after 1 hr by ADP-Glo kinase assay.
In data set [8] the target is Epidermal growth factor receptor (Homo sapiens) (UniProt P00533). In words: Inhibition of recombinant TEL-fused EGFR (unknown origin) expressed in mouse BAF3 cells assessed as growth inhibition after 72 hrs by CellTiter-Glo or CCK-8 assay. The class given is cell-based. Put shortly:
as §1

The target in data set [9] is Tyrosine-protein kinase ABL1 (Homo sapiens) (UniProt P00519). Briefly: Inhibition of recombinant TEL-fused ABL (unknown origin) expressed in mouse BAF3 cells assessed as growth inhibition after 72 hrs by CellTiter-Glo or CCK-8 assay. The class given is cell-based. Put shortly: as §1
The target of data set [10] is Receptor-type tyrosine-protein kinase FLT3 (Homo sapiens) (UniProt P36888). In words: Inhibition of recombinant TEL-fused FLT3 (unknown origin) expressed in mouse BAF3 cells assessed as growth inhibition after 72 hrs by CellTiter-Glo or CCK-8 assay. The class given is cell-based. Put shortly:
as §1

The target in data set [11] is Epithelial discoidin domain-containing receptor 1 (Homo sapiens, UniProt Q08345). Briefly: Inhibition of human GST-tagged DDR1 catalytic domain expressed in baculovirus expression system by LanthaScreen assay.
Data set [12] is described as follows: Growth inhibition of mouse BAF3 cells after 72 hrs by CellTiter-Glo or CCK-8 assay. The class given is cell-based. Put shortly:
as §1

The target of data set [13] is Tyrosine-protein kinase Blk (Homo sapiens) (UniProt P51451). Briefly: Inhibition of recombinant TEL-fused BLK (unknown origin) expressed in mouse BAF3 cells assessed as growth inhibition after 72 hrs by CellTiter-Glo or CCK-8 assay. The class given is cell-based. Put shortly: as §1
Sequence of Tyrosine-protein kinase Blk (Homo sapiens) (P51451 2-505 limits assumed): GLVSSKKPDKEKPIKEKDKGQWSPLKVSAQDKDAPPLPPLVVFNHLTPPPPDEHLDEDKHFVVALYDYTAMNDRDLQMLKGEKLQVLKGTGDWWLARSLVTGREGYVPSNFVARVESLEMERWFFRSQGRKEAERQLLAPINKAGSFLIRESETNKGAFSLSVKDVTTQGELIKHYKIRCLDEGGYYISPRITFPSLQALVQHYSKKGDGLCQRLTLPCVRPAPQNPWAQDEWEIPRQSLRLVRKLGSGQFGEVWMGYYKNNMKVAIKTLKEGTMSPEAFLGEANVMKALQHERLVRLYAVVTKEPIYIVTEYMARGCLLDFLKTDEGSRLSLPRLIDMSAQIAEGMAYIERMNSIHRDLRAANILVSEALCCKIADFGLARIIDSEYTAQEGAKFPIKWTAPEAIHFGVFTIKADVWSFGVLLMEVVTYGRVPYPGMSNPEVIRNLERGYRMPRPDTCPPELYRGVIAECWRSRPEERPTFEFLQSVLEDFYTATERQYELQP

Sequence of Platelet-derived growth factor receptor alpha (Homo sapiens) (P16234 whole entry, the tested form may be a part): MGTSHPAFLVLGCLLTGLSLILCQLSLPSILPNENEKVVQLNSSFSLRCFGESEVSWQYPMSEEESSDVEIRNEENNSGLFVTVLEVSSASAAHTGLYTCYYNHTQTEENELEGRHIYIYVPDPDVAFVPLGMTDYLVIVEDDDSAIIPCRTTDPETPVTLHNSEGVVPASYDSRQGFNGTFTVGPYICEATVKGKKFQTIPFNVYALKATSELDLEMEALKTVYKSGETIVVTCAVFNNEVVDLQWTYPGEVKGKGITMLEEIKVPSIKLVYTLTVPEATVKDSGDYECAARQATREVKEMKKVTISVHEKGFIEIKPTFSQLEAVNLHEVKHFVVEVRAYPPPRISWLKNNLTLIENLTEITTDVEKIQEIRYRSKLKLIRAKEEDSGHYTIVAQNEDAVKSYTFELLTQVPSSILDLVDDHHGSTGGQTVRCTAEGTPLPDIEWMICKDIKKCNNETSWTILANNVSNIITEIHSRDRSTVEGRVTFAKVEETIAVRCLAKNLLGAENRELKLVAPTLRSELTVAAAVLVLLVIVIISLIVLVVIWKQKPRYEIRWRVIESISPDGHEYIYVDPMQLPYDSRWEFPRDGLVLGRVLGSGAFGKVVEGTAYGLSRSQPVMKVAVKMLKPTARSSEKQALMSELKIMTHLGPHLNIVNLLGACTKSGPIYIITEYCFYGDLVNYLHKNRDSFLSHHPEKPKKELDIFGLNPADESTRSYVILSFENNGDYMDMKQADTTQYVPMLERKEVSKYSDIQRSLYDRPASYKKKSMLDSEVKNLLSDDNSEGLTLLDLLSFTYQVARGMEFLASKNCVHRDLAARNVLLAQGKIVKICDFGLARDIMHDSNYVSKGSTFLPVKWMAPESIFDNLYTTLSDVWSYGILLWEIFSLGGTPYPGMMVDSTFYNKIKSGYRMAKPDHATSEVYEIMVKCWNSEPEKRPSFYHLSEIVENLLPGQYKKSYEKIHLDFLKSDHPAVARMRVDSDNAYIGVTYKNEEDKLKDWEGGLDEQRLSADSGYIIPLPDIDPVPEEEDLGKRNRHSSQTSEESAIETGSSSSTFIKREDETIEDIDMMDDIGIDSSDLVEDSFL
Sequence of Receptor-type tyrosine-protein kinase FLT3 (Homo sapiens) (P36888 whole entry, the tested form may be a part): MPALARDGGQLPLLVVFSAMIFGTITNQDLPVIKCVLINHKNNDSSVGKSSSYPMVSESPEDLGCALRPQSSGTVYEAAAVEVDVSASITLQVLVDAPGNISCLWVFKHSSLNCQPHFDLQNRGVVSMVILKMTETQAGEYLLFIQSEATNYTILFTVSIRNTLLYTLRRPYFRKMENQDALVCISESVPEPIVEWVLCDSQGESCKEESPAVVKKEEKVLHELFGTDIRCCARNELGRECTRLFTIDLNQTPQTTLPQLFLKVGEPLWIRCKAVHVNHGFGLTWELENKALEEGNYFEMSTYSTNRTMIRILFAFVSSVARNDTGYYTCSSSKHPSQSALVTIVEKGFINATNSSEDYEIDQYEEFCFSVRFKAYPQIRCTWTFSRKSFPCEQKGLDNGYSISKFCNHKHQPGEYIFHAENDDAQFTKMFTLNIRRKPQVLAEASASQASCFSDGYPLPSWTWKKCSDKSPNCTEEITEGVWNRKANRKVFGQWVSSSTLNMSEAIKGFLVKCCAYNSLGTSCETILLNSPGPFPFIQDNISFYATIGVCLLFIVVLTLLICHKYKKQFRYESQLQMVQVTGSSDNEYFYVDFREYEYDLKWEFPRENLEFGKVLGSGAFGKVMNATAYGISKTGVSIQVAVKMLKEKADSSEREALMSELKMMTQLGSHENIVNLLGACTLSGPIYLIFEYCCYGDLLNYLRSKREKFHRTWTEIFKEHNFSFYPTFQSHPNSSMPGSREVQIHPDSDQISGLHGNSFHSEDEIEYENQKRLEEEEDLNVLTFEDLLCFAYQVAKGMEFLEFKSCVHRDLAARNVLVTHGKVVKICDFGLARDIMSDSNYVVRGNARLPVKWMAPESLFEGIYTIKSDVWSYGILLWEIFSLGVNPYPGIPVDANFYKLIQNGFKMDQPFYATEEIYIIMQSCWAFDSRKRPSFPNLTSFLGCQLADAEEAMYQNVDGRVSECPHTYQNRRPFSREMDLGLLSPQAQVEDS
Sequence of Mast/stem cell growth factor receptor Kit (Homo sapiens) (P10721 whole entry, the tested form may be a part): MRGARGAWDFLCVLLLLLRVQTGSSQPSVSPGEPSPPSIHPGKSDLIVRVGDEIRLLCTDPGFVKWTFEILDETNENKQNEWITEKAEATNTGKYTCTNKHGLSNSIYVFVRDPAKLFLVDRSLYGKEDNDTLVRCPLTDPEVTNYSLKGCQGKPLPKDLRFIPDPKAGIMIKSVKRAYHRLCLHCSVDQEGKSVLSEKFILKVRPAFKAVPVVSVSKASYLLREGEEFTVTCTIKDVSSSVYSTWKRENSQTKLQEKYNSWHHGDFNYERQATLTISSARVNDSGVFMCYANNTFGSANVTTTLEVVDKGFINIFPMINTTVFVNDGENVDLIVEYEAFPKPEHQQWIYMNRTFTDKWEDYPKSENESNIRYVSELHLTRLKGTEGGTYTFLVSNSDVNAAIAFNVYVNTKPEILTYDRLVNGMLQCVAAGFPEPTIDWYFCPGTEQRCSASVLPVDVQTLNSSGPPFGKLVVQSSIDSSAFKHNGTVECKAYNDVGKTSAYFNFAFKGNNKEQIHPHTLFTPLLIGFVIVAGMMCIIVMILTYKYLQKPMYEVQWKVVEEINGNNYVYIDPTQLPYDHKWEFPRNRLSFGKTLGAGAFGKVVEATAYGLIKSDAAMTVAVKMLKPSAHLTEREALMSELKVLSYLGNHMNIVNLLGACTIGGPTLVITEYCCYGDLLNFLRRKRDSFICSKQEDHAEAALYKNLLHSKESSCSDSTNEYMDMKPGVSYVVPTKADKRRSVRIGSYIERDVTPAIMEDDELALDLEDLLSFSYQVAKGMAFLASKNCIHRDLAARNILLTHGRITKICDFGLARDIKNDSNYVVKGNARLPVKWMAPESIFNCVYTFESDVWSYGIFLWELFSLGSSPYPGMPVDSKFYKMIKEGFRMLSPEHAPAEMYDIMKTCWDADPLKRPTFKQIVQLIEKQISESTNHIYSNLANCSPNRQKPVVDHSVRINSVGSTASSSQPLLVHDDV
Sequence of Epidermal growth factor receptor (Homo sapiens) (P00533 whole entry, the tested form may be a part): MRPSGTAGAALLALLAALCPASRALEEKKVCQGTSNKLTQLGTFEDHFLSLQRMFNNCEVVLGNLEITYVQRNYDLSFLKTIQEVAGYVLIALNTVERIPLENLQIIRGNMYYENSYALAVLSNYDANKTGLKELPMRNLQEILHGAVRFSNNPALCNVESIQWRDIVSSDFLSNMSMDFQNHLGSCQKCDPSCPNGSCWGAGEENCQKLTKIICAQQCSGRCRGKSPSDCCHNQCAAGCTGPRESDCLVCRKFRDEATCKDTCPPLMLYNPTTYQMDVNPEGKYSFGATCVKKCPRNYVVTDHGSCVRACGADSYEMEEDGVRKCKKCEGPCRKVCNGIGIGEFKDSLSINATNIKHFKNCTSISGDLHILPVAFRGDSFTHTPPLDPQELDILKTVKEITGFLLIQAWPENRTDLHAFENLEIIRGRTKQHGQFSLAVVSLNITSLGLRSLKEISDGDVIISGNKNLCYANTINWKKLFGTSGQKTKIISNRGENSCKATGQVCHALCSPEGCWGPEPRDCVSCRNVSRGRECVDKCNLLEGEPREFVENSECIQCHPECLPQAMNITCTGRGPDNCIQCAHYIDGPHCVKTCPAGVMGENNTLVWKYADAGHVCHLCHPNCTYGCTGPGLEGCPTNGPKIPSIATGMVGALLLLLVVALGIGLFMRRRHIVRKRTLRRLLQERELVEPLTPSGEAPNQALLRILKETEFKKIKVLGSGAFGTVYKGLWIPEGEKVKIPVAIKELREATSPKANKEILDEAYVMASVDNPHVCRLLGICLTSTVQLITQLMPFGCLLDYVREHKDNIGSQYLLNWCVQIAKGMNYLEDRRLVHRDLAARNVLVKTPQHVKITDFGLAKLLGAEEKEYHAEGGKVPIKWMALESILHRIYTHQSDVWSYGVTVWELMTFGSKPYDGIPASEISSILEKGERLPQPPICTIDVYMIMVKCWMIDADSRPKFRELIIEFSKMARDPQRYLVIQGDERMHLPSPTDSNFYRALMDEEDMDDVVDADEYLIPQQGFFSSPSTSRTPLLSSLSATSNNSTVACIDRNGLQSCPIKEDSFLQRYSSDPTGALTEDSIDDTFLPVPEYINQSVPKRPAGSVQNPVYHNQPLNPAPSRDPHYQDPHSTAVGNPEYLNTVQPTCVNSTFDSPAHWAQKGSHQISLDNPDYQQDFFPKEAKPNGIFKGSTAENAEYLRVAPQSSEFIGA

In the case of `CCC(=O)Nc1cc(Nc2ncc(C(=O)Nc3cc(NC(=O)c4cc(OC)c(OC)c(OC)c4)ccc3C)c(NC)n2)ccc1C`, the GI50 in [1] is 790 nM; in data set [2] it was greater than 10000 nM; in data set [3], 2800 nM; in [5] it was 370 nM; in [6], 610 nM; in data set [8], greater than 10000 nM. In addition, the figures for the 50% growth inhibitory concentration (GI50) in [9] and in [10] were 2510 nM and greater than 10000 nM, respectively. In addition, the IC50 in data set [4] was 89 nM; in [7] it was greater than 10000 nM; in [11] it was 212 nM. The compound further showed a GI50 at 72 h in [12] greater than 10000 nM.
In data set [6], `C=CC(=O)Nc1cc(Nc2ncc(C(=O)Nc3cc(NC(=O)c4ccc(OC)c(OC)c4)ccc3C)c(NC)n2)ccc1C` came in with a 50% growth inhibitory concentration (GI50) of 1000 nM. For the same compound, the 50% growth inhibitory concentration (GI50) at 72 h in data set [12] is greater than 10000 nM.
The compound `C=CC(=O)Nc1cc(Nc2ncc3c(n2)N(C)C(=O)N(c2cc(NC(=O)c4ccc(OC)c(OC)c4)ccc2C)C3)ccc1C` showed a GI50 in data set [6] of 240 nM. The compound further yielded a concentration for 50% growth inhibition (GI50) at 72 h in data set [12] of 8130 nM.
`C=CC(=O)Nc1cc(Nc2ncc3c(n2)N(C)C(=O)N(c2cc(NC(=O)c4cc(C(F)(F)F)cc(C(F)(F)F)c4)ccc2C)C3)ccc1C`: it took 780 nM to inhibit growth in data set [6] by half (GI50). In data set [12], the GI50 at 72 h was greater than 10000 nM.
In the case of `C=CC(=O)Nc1cc(Nc2ncc(C(=O)Nc3cc(NC(=O)c4cccc(C(F)(F)F)c4)ccc3C)c(NC)n2)ccc1C`, the GI50 in data set [1] is 130 nM; in data set [2], greater than 10000 nM; in data set [3], 380 nM; in data set [13] it was 5900 nM; in data set [5] it was 99 nM; in [6], 13 nM. Besides, the GI50 in data set [8] is greater than 10000 nM; in data set [9] it was 118 nM; in data set [10], greater than 10000 nM. In addition, the 50% growth inhibitory concentration (GI50) at 72 h in data set [12] was greater than 10000 nM.
On to `C=CC(=O)Nc1cc(Nc2ncc3c(n2)N(C)C(=O)N(c2cc(NC(=O)[C@H]4CC[C@H](CCCC)CC4)ccc2C)C3)ccc1C`, for which growth in data set [6] was halved (GI50) at 2490 nM. The compound further showed a GI50 at 72 h in data set [12] of 5080 nM.
Taken in the same sequence, the figures for `C=CC(=O)Nc1cc(Nc2ncc(C(=O)Nc3cc(C(=O)Nc4cccc(C(F)(F)F)c4)ccc3C)c(NC)n2)ccc1C` were 8 nM and 4900 nM.
For `C=CC(=O)Nc1cc(Nc2ncc(C(=O)Nc3cc(C(=O)Nc4cc(OC)c(OC)c(OC)c4)ccc3C)c(NC)n2)ccc1C`, in that order: 98 nM and greater than 10000 nM.
Taken in the same sequence, the figures for `C=CC(=O)Nc1cc(Nc2ncc(C(=O)Nc3cc(NC(=O)c4cc(C)ccc4F)ccc3C)c(NC)n2)ccc1C` were 44 nM and greater than 10000 nM.
In data set [6], `C=CC(=O)Nc1cc(Nc2ncc3c(n2)N(C)C(=O)N(c2cc(NC(=O)[C@H]4CC[C@H](C)CC4)ccc2C)C3)ccc1C` returned a GI50 of 2280 nM. The same compound showed a concentration for 50% growth inhibition (GI50) at 72 h in data set [12] of 8810 nM.
In [6], `C=CC(=O)Nc1cc(Nc2ncc3c(n2)N(C)C(=O)N(c2cc(NC(=O)c4c(C)cccc4F)ccc2C)C3)ccc1C` displayed a GI50 of 2780 nM. In data set [12], this compound showed a 50% growth inhibitory concentration (GI50) at 72 h greater than 10000 nM.
Taken in the same sequence, the figures for `C=CC(=O)Nc1cc(Nc2ncc3c(n2)N(C)C(=O)N(c2cc(NC(=O)[C@@H](N)Cc4cc5ccccc5[nH]4)ccc2C)C3)ccc1C` were greater than 10000 nM and greater than 10000 nM.
Taken in the same sequence, the figures for `C=CC(=O)Nc1cc(Nc2ncc(C(=O)Nc3cc(NC(=O)c4ccccc4OC)ccc3C)c(NC)n2)ccc1C` were 670 nM and greater than 10000 nM.
Taken in the same sequence, the figures for `C=CC(=O)Nc1cc(Nc2ncc3c(n2)N(C)C(=O)N(c2cc(NC(=O)[C@H]4CC[C@H](C(C)C)CC4)ccc2C)C3)ccc1C` were 5280 nM and greater than 10000 nM.
In data set [6], `C=CC(=O)Nc1cc(Nc2ncc3c(n2)N(C)C(=O)N(c2cc(NC(=O)c4ccc5c(c4)OCCO5)ccc2C)C3)ccc1C` came in with a GI50 greater than 10000 nM. Also, the GI50 at 72 h in [12] was greater than 10000 nM.
In the case of `C=CC(=O)Nc1cc(Nc2ncc3c(n2)N(C)C(=O)N(c2cc(NC(=O)c4ccc(OC)cc4OC)ccc2C)C3)ccc1C`, it took 2740 nM to inhibit growth in [6] by half (GI50). In data set [12], this compound came in with a GI50 at 72 h greater than 10000 nM.
For the compound `C=CC(=O)Nc1cc(Nc2ncc3c(n2)N(C)C(=O)N(c2cc(NC(=O)[C@@H](N)CCC(=O)OC(C)(C)C)ccc2C)C3)ccc1C`, growth in [6] was halved (GI50) at 8350 nM. In addition, the concentration for 50% growth inhibition (GI50) at 72 h in data set [12] was greater than 10000 nM.
`CCC(=O)Nc1cc(Nc2ncc(C(=O)Nc3cc(NC(=O)c4cccc(C(F)(F)F)c4)ccc3C)c(NC)n2)ccc1C`: the GI50 in data set [1] came out at 59 nM; in data set [2], 8300 nM; in [3], 170 nM; in [13], 6500 nM; in [5], 45 nM; in data set [6], 85 nM. In addition, the GI50 was greater than 10000 nM in data set [8], 44 nM in data set [9] and 8600 nM in [10]. For the same compound, the GI50 at 72 h in [12] is greater than 10000 nM.

The values are drawn from ChEMBL document CHEMBL4007402 (J Med Chem, 2017).
